Hits are enriched below; roughly 1.5% of the tested compounds scored in any of these assays.
SUMO Mot1 rescue = SUMOylation pathway inhibition by Mot1-301 growth rescue | S. cerevisiae Mot1-301 growth rescue, ATP luminescence, 38.5C; percent above DMSO median, 100 means doubled | growth rescue, % at 18.8 µM | hit rate 1% among 320,000 | AID 2716;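 active means every valid replicate shows activation above 250% relative to neutral control wells; inactive means the rest, any valid replicate at or below 250%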;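 further: OY570 slx delta 5 strain wells were the positive control but not used for scaling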
Cneo AK release = causes C. neoformans cell lysis | adenylate kinase release luminescence, 4 h; normalised: neutral wells 0, clomiphene wells 100 | lysis activity, % at 15 µM | hit rate 0.2% among 360,000;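 active means mean lysis activity across replicates of at least 80%, whatever share of replicates individually reach that level; inactive means mean lysis activity below 80%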
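Assay system: C. neoformans cells. Amount: yeast cell density of 5 × 10^6 cells/mL. Technique: AK luminescence. Buffer or medium: YPD. Times: static 4 h at 37 °C with compound, 1 h detection. Dosing: single-point compound dose. Read-out: lysis from increased AK signal.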
C2C12 statin = suppression of simvastatin myotoxicity. hit rate 0.78% among 330,000. rescue of ATP level, % at 7.49 µM. AID 602340. C2C12 myotubes + simvastatin, ATP luminescence, 48 h; scaled: DMSO 0, geranylgeraniol control 100;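 active means mean ATP rescue above about 67%, or every replicate alone reaching that limit, limit read from the data, passing the limit was not always enough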;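 further: myotubes were challenged with 10 µM simvastatin during compound exposure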
The depositor's hits bear a star.

What do the screens show for `O=C(CS(=O)(=O)c1ccc(F)cc1)N1CCN(c2ccccc2)CC1`?
SUMO Mot1 rescue: 514*; Cneo AK release: 1

What do the screens show for `NC(=O)C1=C[C@@H](c2ccccc2)C[C@@H](OCCCCO)O1`?
SUMO Mot1 rescue: -1; Cneo AK release: -2; C2C12 statin: 14

How did COc1ccc(S(=O)(=O)Nc2ccc3c(c2)CC(=O)N([C@H](C)CO)C[C@@H](C)[C@@H](CN(C)Cc2ccc(Oc4ccccc4)cc2)O3)cc1 do in these assays?
Cneo AK release: -7; C2C12 statin: 23

How did O=C(C1=C(O)C(=O)N(CCCN2CCOCC2)C1c1ccccn1)c1cc2ccccc2o1 (centres undefined) do in these assays?
SUMO Mot1 rescue: -18; Cneo AK release: 0; C2C12 statin: 73*

How did COc1cccc(-c2cnc3c(c2)C(=O)N([C@H](C)CO)C[C@@H](C)[C@@H](CN(C)C(=O)Nc2c(C)noc2C)O3)c1 do in these assays?
Cneo AK release: 1; C2C12 statin: -15

Results for CCC(=O)N(C)C[C@@H]1Oc2cc(Br)ccc2S(=O)(=O)N([C@H](C)CO)C[C@@H]1C ?
Cneo AK release: 2; C2C12 statin: -6

How did C[C@H]1CN([C@@H](C)CO)C(=O)c2cc(NS(=O)(=O)c3ccccc3)ccc2O[C@@H]1CN(C)C(=O)Nc1cccc2ccccc12 do in these assays?
Cneo AK release: -4; C2C12 statin: 17

How did Cc1ccc(S(=O)(=O)Oc2ccc(/C=C(/NC(=O)c3ccccc3)C(=O)O)cc2)cc1 do in these assays?
SUMO Mot1 rescue: 700*

What do the screens show for `C[C@@H]1CN([C@@H](C)CO)C(=O)c2cc(NC(=O)NC3CCCCC3)ccc2O[C@@H](C)CCCCO[C@@H]1CN(C)C(=O)Cc1ccccc1`?
Cneo AK release: -17

What do the screens show for `COC(=O)[C@H]1[C@H](CO)[C@H]2Cn3c(ccc(C4=CCCC4)c3=O)[C@H]2N1CC1CCOCC1`?
Cneo AK release: 47; C2C12 statin: -6

How did C[C@H](CO)N1C[C@H](C)[C@@H](CN(C)C(=O)CCCN(C)C)OCCCC[C@H](C)Oc2ccc(NC(=O)CCCN(C)C)cc2C1=O do in these assays?
Cneo AK release: 51

How did Cc1nc2ccc(S(=O)(=O)NC(C(=O)N3CCCC3)C(C)C)cc2s1 (centres undefined) do in these assays?
Cneo AK release: -3; C2C12 statin: 5

What do the screens show for `COCCNC(=O)C[C@@H]1CC[C@H]2[C@@H](COC[C@H](O)CN2Cc2cccc(-c3ccncc3)c2)O1`?
Cneo AK release: 109*; C2C12 statin: 14

Results for COCCN1C(=O)c2ccc(C(=O)Nc3nccs3)cc2C1=O ?
SUMO Mot1 rescue: 23; Cneo AK release: 5; C2C12 statin: -8

What do the screens show for `CCC(=O)Nc1ccc2c(c1)C(=O)N(C)[C@H]1CC[C@@H](CC(=O)NCC3CCCCC3)O[C@@H]1CO2`?
Cneo AK release: -4; C2C12 statin: -10

How did CC(C)N1C(=O)CCC1C(=O)N1CCC(Cc2ccccc2)CC1 (centres undefined) do in these assays?
SUMO Mot1 rescue: 7; Cneo AK release: 2; C2C12 statin: 132*

Results for COc1ccccc1CC(=O)Nc1ccccc1C(=O)O ?
SUMO Mot1 rescue: 2; Cneo AK release: -3; C2C12 statin: 1

What do the screens show for `O=c1[nH]c2cc(Br)cnc2nc1/C=C(\O)c1ccc(F)cc1`?
SUMO Mot1 rescue: 338*; Cneo AK release: 3; C2C12 statin: -35

Results for C[C@@H]1CN([C@H](C)CO)C(=O)c2cc(N(C)C)ccc2O[C@@H](C)CCCCO[C@H]1CN(C)C(=O)Nc1cccc2ccccc12 ?
Cneo AK release: 1; C2C12 statin: 34

What do the screens show for `C[C@H]1CCCCO[C@@H](CN(C)C(=O)Nc2ccc(C(F)(F)F)cc2)[C@@H](C)CN([C@@H](C)CO)C(=O)c2cc(NC(=O)c3ccncc3)ccc2O1`?
Cneo AK release: -12

Results for Cc1ccc(S(=O)(=O)Nc2ccc3c(c2)CC(=O)N([C@@H](C)CO)C[C@H](C)[C@@H](CN(C)Cc2ccc(C(F)(F)F)cc2)O3)cc1 ?
C2C12 statin: 40

Results for O=C(C[C@@H]1CC[C@@H]2[C@H](COC[C@H](O)CN2S(=O)(=O)c2cccc(Cl)c2)O1)N1CCCCC1 ?
Cneo AK release: 1; C2C12 statin: 13

Results for CCCCSC1=C(C#N)C(c2ccccc2C)CC(=O)N1 (centres undefined) ?
SUMO Mot1 rescue: -6; Cneo AK release: -1; C2C12 statin: -16

How did C[C@@H]1CN([C@@H](C)CO)S(=O)(=O)c2ccc(C#CC3CC3)cc2O[C@H]1CN(C)C(=O)Cc1ccncc1 do in these assays?
Cneo AK release: 0; C2C12 statin: -12

How did Cc1ccc(C(=O)Nc2nc(-c3ccccn3)cs2)o1 do in these assays?
SUMO Mot1 rescue: -3

Results for COc1cc(-c2nc3ccc4ccccc4c3c3c2CCC3)cc(OC)c1OC ?
SUMO Mot1 rescue: -5; Cneo AK release: -2; C2C12 statin: 94*

Results for Cc1ccc(NC(=S)c2ccccc2)cc1 ?
SUMO Mot1 rescue: 324*; Cneo AK release: -3; C2C12 statin: -13

How did COc1ccc(NC(=O)Nc2ccc3c(c2)[C@H]2C[C@@H](CC(=O)N(C)C)O[C@@H](CO)[C@H]2O3)cc1 do in these assays?
Cneo AK release: -4; C2C12 statin: 2

How did O=C(c1ccc(Cl)c([N+](=O)[O-])c1)N(Cc1ccc(F)cc1)C1CCS(=O)(=O)C1 (centres undefined) do in these assays?
SUMO Mot1 rescue: -4

What do the screens show for `C=C(C)Cn1c(CCCNC(=O)C(C)(C)C)nc2ccccc21`?
SUMO Mot1 rescue: -2; Cneo AK release: 0; C2C12 statin: 154*

How did COc1cc2oc3ccccc3c2cc1N(CC(=O)N1CCCCC1)S(=O)(=O)c1ccc(C)cc1 do in these assays?
SUMO Mot1 rescue: -2; Cneo AK release: 5; C2C12 statin: 106*

Results for CCn1cc(C(=O)N2CCCC2)c(=O)c2cc(S(=O)(=O)N3CC(C)CC(C)C3)ccc21 (centres undefined) ?
SUMO Mot1 rescue: 303*; Cneo AK release: -1; C2C12 statin: -5

How did CC(OC(=O)c1ccccc1NS(=O)(=O)c1cccc(N)c1)C(=O)N(C)Cc1ccccc1 (centres undefined) do in these assays?
SUMO Mot1 rescue: -2; Cneo AK release: 1; C2C12 statin: 86*

Results for C=CCn1c(COc2ccc(Cl)cc2)nnc1SCC(=O)c1c(N)n(C)c(=O)n(C)c1=O ?
SUMO Mot1 rescue: -16; Cneo AK release: 1; C2C12 statin: 101*

Results for CC(=O)Nc1ccc(CN2CCCC(CO)(Cc3ccccc3C)C2)cc1 (centres undefined) ?
SUMO Mot1 rescue: -3

What do the screens show for `O=C(CSc1nnc2ccccn12)NNC(=O)c1cccc(Cl)c1`?
SUMO Mot1 rescue: -9; Cneo AK release: -3; C2C12 statin: 113*

How did COc1ccc(CN(C)C[C@@H]2OCCCC[C@@H](C)Oc3ccc(NC(=O)Cc4ccccc4)cc3C(=O)N([C@H](C)CO)C[C@H]2C)cc1 do in these assays?
Cneo AK release: 0

Results for CO[C@H]1CN(C)C(=O)c2ccc(NC(=O)C3CC3)cc2OC[C@@H](C)N(Cc2ccncc2)C[C@@H]1C ?
Cneo AK release: -1; C2C12 statin: -4

High-throughput results deposited in PubChem by Broad Institute.
